Experimental data taken from ChEMBL document CHEMBL1158956, “Biologically active metabolites from Xenorhabdus spp., Part 2. Benzopyran-1-one derivatives with gastroprotective activity” (1991).
Converted amounts (≈) assume the structure as drawn. The source made the active and inactive calls. The calls are words filed in the database; no cut-off is given here.

Key:
[1] = system: Escherichia coli; assay: Antimicrobial activity against Escherichia coli 10418; format: functional
Method in brief: (§1)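 MIC by blood agar screen: DST agar with 10% defibrinated horse blood; inocula were undiluted overnight broth cultures; plates incubated aerobically overnight at 37°.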

[2] = system: Corynebacterium xerosis; assay: Antimicrobial activity against Corynebacterium xerosis NCTC 9755; format: functional; method in brief: as §1
[3] = system: Streptococcus pyogenes; assay: Antimicrobial activity against Streptococcus pyogenes CN10; format: functional; method in brief: as §1
[4] = system: Rattus norvegicus; assay: Antiulcerogenic activity in stress-induced Wistar rat assessed as protection from ulcer at 10 mg/kg, po; format: functional
[5] = system: Pseudomonas aeruginosa; assay: Antimicrobial activity against Pseudomonas aeruginosa 1771P; format: functional; method in brief: as §1
[6] = system: Escherichia coli; assay: Antimicrobial activity against Escherichia coli DCO; format: functional; method in brief: as §1
[7] = system: Salmonella typhimurium; assay: Antimicrobial activity against Salmonella Typhimurium CT10; format: functional, Salmonella enterica subsp. enterica serovar Typhimurium; details: Salmonella enterica; method in brief: as §1
[8] = system: Micrococcus luteus; assay: Antimicrobial activity against Sarcina lutea ATCC 8740; format: functional; method in brief: as §1
[9] = system: Citrobacter freundii; assay: Antimicrobial activity against Citrobacter freundii ES; format: functional; method in brief: as §1
[10] = system: Klebsiella aerogenes; assay: Antimicrobial activity against Klebsiella aerogenes A; format: functional; method in brief: as §1
[11] = system: Staphylococcus aureus; assay: Antimicrobial activity against Staphylococcus aureus V573; format: functional; method in brief: as §1
[12] = system: Escherichia coli; assay: Antimicrobial activity against Escherichia coli ESS; format: functional; method in brief: as §1
[13] = system: Rattus norvegicus; assay: Antiulcerogenic activity in stress-induced Wistar rat assessed as protection from ulcer at 25 mg/kg, po; format: functional
[14] = system: Acinetobacter lwoffii; assay: Antimicrobial activity against Acinetobacter lwoffii BRL 2400; format: functional; method in brief: as §1
[15] = system: Proteus mirabilis; assay: Antimicrobial activity against Proteus mirabilis C977; format: functional; method in brief: as §1
[16] = system: Enterobacter cloacae; assay: Antimicrobial activity against Enterobacter cloacae N1; format: functional; method in brief: as §1
[17] = system: Priestia megaterium; assay: Antimicrobial activity against Bacillus megaterium NCIB 9376; format: functional; method in brief: as §1
[18] = system: Streptococcus sanguinis; assay: Antimicrobial activity against Streptococcus sanguis ATCC 10556; format: functional; method in brief: as §1
[19] = system: Staphylococcus aureus; assay: Antimicrobial activity against Staphylococcus aureus Oxford NCTC 6571; format: functional; method in brief: as §1
[20] = system: Cryptococcus neoformans; assay: Antimicrobial activity against Cryptococcus neoformans; format: functional
Method in brief: (§2)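 Microtiter MIC with twofold dilutions in defined (Yeast Nitrogen Base + 1% glucose) and complex (Sabouraud's glucose) broth; compound from DMSO stock, final DMSO <1%; inocula 10^3 and 10^5 cells/ml; incubated 2 days at 37°.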

[21] = system: Aspergillus niger; assay: Antimicrobial activity against Aspergillus niger at […] after 2 days by tube dilution method; format: functional, organism-based
Method in brief: (§3)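 Tube dilution MIC in defined medium (Yeast Nitrogen Base + 1% glucose) and complex medium (Sabouraud's glucose broth); compound dissolved in DMSO, final DMSO <1%; tenfold dilutions 100 to 0.1 μg/ml; inoculum 10^4 spores/ml; 2 days at 37°.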

[22] = system: Trichophyton rubrum; assay: Antimicrobial activity against Trichophyton rubrum at 128 ug/ml after 11 days by twofold dilution method; format: functional, organism-based
[23] = system: Aspergillus fumigatus; assay: Antimicrobial activity against Aspergillus fumigatus at […] after 2 days by tube dilution method; format: functional, organism-based; method in brief: as §3
[24] = system: Rattus norvegicus; assay: Antiulcerogenic activity in stress-induced Wistar rat assessed as protection from ulcer at 5 mg/kg, po; format: functional
[25] = system: Trichophyton mentagrophytes; assay: Antimicrobial activity against Trichophyton mentagrophytes at 128 ug/ml after 11 days by twofold dilution method; format: functional, organism-based
[26] = system: Candida parapsilosis; assay: Antimicrobial activity against Candida parapsilosis at 128 ug/ml after 2 days by twofold dilution method; format: functional, organism-based; method in brief: as §2
[27] = system: Candida albicans; assay: Antimicrobial activity against Candida albicans at 128 ug/ml after 2 days by twofold dilution method; format: functional, organism-based; method in brief: as §2

MIC [1] | MIC [2] | MIC [3] | MIC [5] | MIC [6] | MIC [7] | MIC [8] | MIC [9] | MIC [10] | MIC [11] | MIC [12] | MIC [14] | MIC [15] | MIC [16] | MIC [17] | MIC [18] | MIC [19] | Structure (SMILES) | Activity [4] | Activity [13] | also measured
2.5 µg/mL (≈ 5.37 µM) | 1 µg/mL (≈ 2.15 µM) | 1 µg/mL (≈ 2.15 µM) | > 100 µg/mL | 10 µg/mL (≈ 21.5 µM) | > 100 µg/mL | 1 µg/mL (≈ 2.15 µM) | > 100 µg/mL | > 100 µg/mL | 25 µg/mL (≈ 53.7 µM) | 0.5 µg/mL (≈ 1.07 µM) | 2.5 µg/mL (≈ 5.37 µM) | > 100 µg/mL | > 100 µg/mL | 2.5 µg/mL (≈ 5.37 µM) | 10 µg/mL (≈ 21.5 µM) | 10 µg/mL (≈ 21.5 µM) | CC(C)CC(NC(=O)C(O)C(O)C(N)CCCNC(=N)N)C1Cc2cccc(O)c2C(=O)O1 (stereo unspecified) [XENOCOUMACIN 1] | 8% | 74% | MIC [20]: 0.125 µg/mL (≈ 0.268 µM)
50 µg/mL (≈ 123 µM) | 5 µg/mL (≈ 12.3 µM) | 5 µg/mL (≈ 12.3 µM) | > 100 µg/mL | > 100 µg/mL | > 100 µg/mL | 5 µg/mL (≈ 12.3 µM) | > 100 µg/mL | > 100 µg/mL | > 100 µg/mL | 2.5 µg/mL (≈ 6.15 µM) | 5 µg/mL (≈ 12.3 µM) | > 100 µg/mL | > 100 µg/mL | 5 µg/mL (≈ 12.3 µM) | 10 µg/mL (≈ 24.6 µM) | 5 µg/mL (≈ 12.3 µM) | CC(C)CC(NC(=O)C(O)C(O)C1CCCN1)C1Cc2cccc(O)c2C(=O)O1 (stereo unspecified) [XENOCOUMACIN 2] | 61% | 70% | Activity [21]: inactive; Activity [22]: inactive; Activity [23]: inactive; Activity [24]: 26%; Activity [25]: inactive; Activity [26]: inactive; Activity [27]: inactive
